Results pooled from the literature.
Lines come from different studies, so protocols differ.
Organism: Pseudomonas aeruginosa
Read-out: microbial growth

SMILES	technique	strain	time	notes	MIC
CC1(C)SC2C(NC(=O)C(NC(=O)C3=C(O)C(Cc4ccccc4)NC3=O)c3ccccc3)C(=O)N2C1C(=O)O (stereo not shown)	–	–	–	–	6.25 µg/mL
COc1c(C)c(OC(C)=O)c(C)c(O)c1C(=O)/C=C/c1ccccc1	broth dilution	ATCC27853	–	–	5000 µg/mL
CN(C)c1nc(NC(=O)CNC(C)(C)C)c(O)c2c1C[C@H]1C[C@H]3[C@H](N(C)C)C(O)=C(C(N)=O)C(=O)[C@@]3(O)C(O)=C1C2=O.Cl	broth dilution	ATCC27853	–	–	> 32 µg/mL
CCCCCCC/C=C/C(=O)N1C(=O)/C(=C(\O)C2CCNCC2)C(=O)C1CC(C)C (stereo not shown)	–	PA01	–	–	25 µg/mL
CN(C)[C@@H]1C(O)=C(C(N)=O)C(=O)[C@@]2(O)C(O)=C3C(=O)c4c(cc5ccc(CN6CCCC6)cc5c4O)C[C@H]3C[C@@H]12	broth dilution	ATCC27853	–	–	32 µg/mL
CC1(C)SC2C(NC(=O)C(NC(=O)C3=C(O)C(Cc4ccc(F)cc4)NC3=O)c3ccccc3)C(=O)N2C1C(=O)O (stereo not shown)	–	–	–	–	25 µg/mL
CC1(C)S[C@@H]2[C@H](NC(=O)C(C(=O)O)c3ccccc3)C(=O)N2[C@H]1C(=O)O (stereo partly shown)	broth dilution	–	–	clinical isolate	> 200 µM
O=[N+]([O-])c1ccc(-c2nc3ccccc3n2Cc2ccccc2)cc1	broth dilution	ATCC27853	–	–	128 µg/mL
CN(C)CC(C)(C)CNc1nc(F)c2c(c1O)C(=O)C1=C(O)[C@]3(O)C(=O)C(C(N)=O)=C(O)[C@@H](N(C)C)[C@@H]3C[C@@H]1C2.Cl	broth dilution	ATCC27853	–	–	32 µg/mL
Brc1ccc(NCc2ccc(Oc3ccccn3)cc2)cc1	–	–	–	–	> 25 µg/mL
CC(C)Oc1c(NC(=O)c2ccc(NC(=O)[C@H](CC(N)=O)NC(=O)c3ccc(NC(=O)c4ccc(F)cc4)cc3)cc2)ccc(C(=O)Nc2ccc(C(=O)O)cc2)c1O	–	PA14	–	–	> 64 µg/mL
CCn1cc(C(=O)O)c(=O)c2cc(F)c(N3CCNCC3)cc21	broth dilution	ATCC10145	18 h	–	> 5 µg/mL
CCn1cc(C(=O)O)c(=O)c2cc(F)c(N3CCNCC3)cc21	broth dilution	ATCC9027	–	–	2 µM
CNc1nc(Cl)c2c(c1O)C(=O)C1=C(O)[C@]3(O)C(=O)C(C(N)=O)=C(O)[C@@H](N(C)C)[C@@H]3C[C@@H]1C2.Cl.Cl.Cl	broth dilution	ATCC27853	–	–	8 µg/mL
O=c1cc(-c2ccc(O)cc2)oc2cc(O)cc(O)c12	broth dilution	PAO1	–	–	128 µg/mL
Cc1cc(C#N)ccc1C(=O)Nc1ccc(C(=O)N[C@@H](CC(N)=O)C(=O)Nc2ccc(C(=O)Nc3ccc(C(=O)Nc4ccc(C(=O)O)cc4)c(O)c3OC(C)C)cc2)cc1	–	PA14	–	–	8 µg/mL
CN(C)[C@@H]1C(O)=C(C(N)=O)C(=O)[C@@]2(O)C(O)=C3C(=O)c4c(O)c(-c5ccccc5)nc(Cl)c4C[C@H]3C[C@@H]12.Cl	broth dilution	ATCC27853	–	–	> 32 µg/mL
CC(C)Oc1c(NC(=O)c2ccc(NC(=O)[C@H](CC(N)=O)NC(=O)c3cccc(-c4cccc(C#N)c4)c3)cc2)ccc(C(=O)Nc2ccc(C(=O)O)cc2)c1O	–	PA14	–	–	> 64 µg/mL
COc1c(C)c(OS(=O)(=O)c2ccc3ccccc3c2)c(C)c(O)c1C(=O)/C=C/c1ccccc1	broth dilution	ATCC27853	–	–	5000 µg/mL
O=C(O)c1cn(C2CC2)c2cc(N3CCNCC3)c(F)cc2c1=O	broth dilution	ATCC27853	–	–	16 µg/mL
CN(C)[C@@H]1C(O)=C(C(N)=O)C(=O)[C@@]2(O)C(O)=C3C(=O)c4c(cc5ccc(-c6ccccc6)cc5c4O)C[C@H]3C[C@@H]12	broth dilution	ATCC27853	–	–	32 µg/mL
CC1NC(=O)C(C(=O)NC(C(=O)NC2C(=O)N3C2SC(C)(C)C3C(=O)O)c2ccccc2)=C1O (stereo not shown)	–	–	–	–	50 µg/mL
CC(C)Oc1c(NC(=O)c2ccc(NC(=O)[C@H](CC(N)=O)NC(=O)c3ccc(NC(=O)c4ccc(C#N)cc4)cc3)cc2)ccc(C(=O)NC2CCNCC2)c1O	–	PA14	–	–	> 64 µg/mL
C[C@H]1COc2c(N3CCN(C)CC3)c(F)cc3c(=O)c(C(=O)O)cn1c23	agar dilution	ATCC27	–	–	1 µg/mL
CC(C)Oc1c(NC(=O)c2ccc(NC(=O)[C@H](CC(N)=O)NC(=O)c3ccc(NC(=O)c4cccc([N+](=O)[O-])c4)cc3)cc2)ccc(C(=O)Nc2ccc(C(=O)O)cc2)c1O	–	PA14	–	–	> 64 µg/mL

SMILES	technique	strain	time	notes	MIC
Fc1ccccc1NCc1ccc(Oc2ccccn2)cc1	–	–	–	–	> 25 µg/mL
CN(C)[C@@H]1C(O)=C(C(N)=O)C(=O)[C@@]2(O)C(O)=C3C(=O)c4c(O)c(NCC(C)(C)CN5CCCC5)nc(Cl)c4C[C@H]3C[C@@H]12.Cl	broth dilution	ATCC27853	–	–	32 µg/mL
C=CCn1c(-c2ccc(Cl)c(Cl)c2)nc2ccccc21	broth dilution	ATCC27853	–	–	512 µg/mL
Cc1ccc(C)n1-c1ccc(-c2nnc(-c3ccc(N(C)C)cc3)[nH]2)cc1	broth dilution	ATCC10145	18 h	–	250 µg/mL
CCCCCCC#Cc1cncc(-c2nnc(SCc3ccc(Cl)cc3)n2C2CC2)c1	–	–	–	–	≥ 20 µg/mL
O=c1c(O)c(-c2ccc(O)c(O)c2)oc2cc(O)cc(O)c12	broth dilution	PAO1	–	–	256 µg/mL
C/C(O)=C1\C(=O)C(CC(C)C)N(C(=O)C=Cc2ccccc2)C1=O (stereo not shown)	–	PA01	–	–	> 200 µg/mL
CC(C)Oc1c(NC(=O)c2ccc(NC(=O)[C@H](CC(N)=O)NC(=O)c3ccc(NC(=O)c4ccc(C#N)cc4)cc3)cc2)ccc(C(=O)O)c1O	–	PA14	–	–	> 64 µg/mL
CN(C)c1cc(NC(=O)CNC(C)(C)C)c(O)c2c1C[C@H]1C[C@H]3[C@H](N(C)C)C(O)=C(C(N)=O)C(=O)[C@@]3(O)C(O)=C1C2=O	broth dilution	ATCC27853	–	–	8 µg/mL
CC(C)Oc1c(NC(=O)c2ccc(NC(=O)[C@H](CC(N)=O)NC(=O)c3ccc(NC(=O)C(C)Oc4ccccc4)cc3)cc2)ccc(C(=O)Nc2ccc(C(=O)O)cc2)c1O (stereo partly shown)	–	PA14	–	–	> 64 µg/mL
O=c1[nH]cc(F)c(=O)[nH]1	broth dilution	–	24 h	–	4 µg/mL
Cn1c(SCc2ccc(Cl)cc2)nnc1-c1cncc(C#Cc2ccccc2)c1	–	–	–	–	≥ 20 µg/mL
CN(C)[C@@H]1C(O)=C(C(N)=O)C(=O)[C@@]2(O)C(O)=C3C(=O)c4c(O)cccc4[C@@](C)(O)[C@H]3C[C@@H]12	–	ATCC27853	–	–	8 µg/mL
COc1c(C)c(OC(=O)c2ccccc2)c(C)c(O)c1C(=O)/C=C/c1ccccc1	broth dilution	ATCC27853	–	–	5000 µg/mL
O=C(O)c1cn(C2CC2)c2cc(N3CCNCC3)c(F)cc2c1=O	–	–	–	–	1.6 µg/mL
O=C(Cc1cc(O)c(O)c(O)c1)NCCCCCCCC[P+](c1ccccc1)(c1ccccc1)c1ccccc1.[Br-]	broth dilution	ATCC27853	18 h	–	> 32 µg/mL
Cc1cccc2nc(-c3ccc([N+](=O)[O-])o3)[nH]c12	broth dilution	ATCC27853	–	–	> 64 µg/mL
CN[C@H](CC(C)C)C(=O)N[C@H]1C(=O)N[C@@H](CC(N)=O)C(=O)N[C@H]2C(=O)N[C@H]3C(=O)N[C@H](C(=O)N[C@H](C(=O)O)c4cc(O)cc(O)c4-c4cc3ccc4O)[C@H](O)c3ccc(c(Cl)c3)Oc3cc2cc(c3O[C@@H]2O[C@H](CO)[C@@H](O)[C@H](O)[C@H]2O[C@H]2C[C@](C)(N)[C@H](O)[C@H](C)O2)Oc2ccc(cc2Cl)[C@H]1O	broth dilution	ATCC27853	18 h	–	> 32 µg/mL
CCCCCCC/C=C/C(=O)N1C(=O)/C(=C(/C)O)C(=O)C1CO (stereo not shown)	–	PA01	–	–	> 200 µg/mL
CN(C)c1ccc(-c2ccc3cc4c(c(O)c3c2)C(=O)C2=C(O)[C@]3(O)C(=O)C(C(N)=O)=C(O)[C@@H](N(C)C)[C@@H]3C[C@@H]2C4)cc1	broth dilution	ATCC27853	–	–	32 µg/mL
CC1=NN(CNc2ccc(C(=O)O)cc2)C(=O)C1=NNn1c(-c2ccccc2)nc2ccccc2c1=O	broth dilution	–	24 h	–	50.5 µM
CC(C)Oc1c(NC(=O)c2ccc(NC(=O)[C@H](CC(N)=O)NC(=O)c3ccc(NC(=O)c4ccc(C#N)cc4)cc3)cc2)ccc(C(=O)N[C@@H]2CONC2=O)c1O	–	PA14	–	–	> 64 µg/mL
O=C1NN=C(N=Cc2ccccc2)C1=NNn1c(-c2ccccc2)nc2ccccc2c1=O	broth dilution	–	24 h	–	114 µM
Cc1cc(C)n(C(=O)c2ccc(-n3c(C)ccc3C)cc2)n1	broth dilution	ATCC10145	18 h	–	250 µg/mL
